Measurements from ChEMBL document CHEMBL1150304, “Synthesis of new heteroaryl and heteroannulated indoles from dehydrophenylalanines: Antitumor evaluation” (2008).

Experiments:
Format in all cases: functional
[1] = test system: MCF7; assay: Antitumor activity against human MCF7 cells after 48 hrs; details: MCF7, 48 h
Summary of the method: (§1)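 NCI-derived lines grown as monolayers in RPMI-1640 with 5% heat-inactivated FBS and 2 mM glutamine, 37 °C, 5% CO2. Plated at 1.5 × 10⁵ cells/mL (MCF-7, SF-268) or 0.75 × 10⁴ cells/mL (NCI-H460) and incubated 24 h. Continuous 48 h exposure to five serial concentrations (DMSO ≤0.5%). Sulforhodamine B stain, A492. GI50 is 50% net-growth inhibition from dose-response curves. Experiments run independently in duplicate.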

[2] = test system: SF-268; assay: Antitumor activity against human SF268 cells after 48 hrs; details: SF-268, 48 h; summary of the method: as §1
[3] = test system: NCI-H460; assay: Antitumor activity against human NCI-H460 cells after 48 hrs; details: NCI-H460, 48 h; summary of the method: as §1

| SMILES | GI50 [1] [µM] | GI50 [2] [µM] | GI50 [3] [µM] |
| --- | --- | --- | --- |
| COC(=O)c1[nH]c2ccccc2c1-c1cccc2c1sc1ccccc12 | 11 | 17 | 12.7 |
| COC(=O)c1[nH]c2ccc3c4ccccc4sc3c2c1-c1ccccc1 | 72.7 | 50 | 40.3 |
| COC(=O)c1[nH]c2ccccc2c1-c1cccc2c1oc1ccccc12 | 26.5 | 35 | 18 |
| COc1cccc2c1C(=O)c1c(O)c3c(c(O)c1C2=O)C[C@@](O)(C(=O)CO)C[C@@H]3O[C@H]1C[C@H](N)[C@H](O)[C@H](C)O1 [DOXORUBICIN] | 0.0428 | 0.094 | 0.094 |
